Data on six compounds can be found in ChEMBL document CHEMBL1140336, “Synthesis, structure-activity relationships, and biological evaluation of fatty alcohol phosphates as lysophosphatidic acid receptor ligands, activators of PPARgamma, and inhibitors of autotaxin” (J Med Chem, 2005).

Assay [1] concerns the target T1, Lysophosphatidic acid receptor 1 (Homo sapiens, UniProt Q92633). The assay is described as follows: Binding affinity for Lysophosphatidic acid receptor 1 expressed in RH7777 rat hepatoma cells. It counts as cell-based. The gist of the method:
(§1)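 Fura-2 Ca2+ assay. RH7777 cells stably expressing LPA1, LPA2 or LPA3, or PC-3 cells (endogenous LPA1-3), seeded at 50000 cells/well on poly-D-lysine and grown overnight. Serum-starved in modified Krebs, pH 7.4, for 6-8 h (PC-3: 12 h), then Fura-2 AM loaded for 35 min. Compound added at 15 s; wells read 80-120 s. Transient taken as peak minus baseline 340/380 ratio. Antagonism: LPA 18:1 coapplied; highest concentration 30 μM.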

Assay [2] deals with T1, Lysophosphatidic acid receptor 1. The assay can be described thus: (§2) Inhibition of LPA-induced calcium transients in RH7777 rat hepatoma cells expressing LPA1 receptor. It counts as functional, cell-based. In outline: as §1
The target in assay [3] is T2, Lysophosphatidic acid receptor 2 (Homo sapiens, UniProt Q9HBW0). The assay can be described thus: Inhibition of LPA-induced calcium transients in RH7777 rat hepatoma cells expressing LPA2 receptor; No effect. In kind it is functional, cell-based. The gist of the method: as §1
For assay [4], the target named is T3, Lysophosphatidic acid receptor 3 (Homo sapiens, UniProt Q9UBY5).
T3 sequence (Q9UBY5 whole entry): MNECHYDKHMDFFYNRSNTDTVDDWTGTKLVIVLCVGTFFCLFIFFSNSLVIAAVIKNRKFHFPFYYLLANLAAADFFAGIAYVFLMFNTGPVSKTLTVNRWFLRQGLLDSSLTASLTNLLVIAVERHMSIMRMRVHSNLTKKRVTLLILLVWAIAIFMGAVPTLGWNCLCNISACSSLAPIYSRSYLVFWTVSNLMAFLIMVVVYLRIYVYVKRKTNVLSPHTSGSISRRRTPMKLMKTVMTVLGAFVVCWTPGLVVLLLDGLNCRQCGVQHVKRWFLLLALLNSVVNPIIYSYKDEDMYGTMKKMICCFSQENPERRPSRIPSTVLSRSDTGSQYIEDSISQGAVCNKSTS
The assay is described as follows: Binding affinity for Lysophosphatidic acid receptor 3 expressed in RH7777 rat hepatoma cells. It counts as cell-based. The gist of the method:
as §1

The target of assay [5] is T3, Lysophosphatidic acid receptor 3. The assay can be described thus: (§3) Inhibition of LPA-induced calcium transients in RH7777 rat hepatoma cells expressing LPA3 receptor. It counts as functional, cell-based. The gist of the method: as §1
The target in assay [6] is T1, Lysophosphatidic acid receptor 1. The assay can be described thus: Inhibition of LPA-induced calcium transients in RH7777 rat hepatoma cells expressing LPA1 receptor; Not effect. It counts as functional, cell-based. The gist of the method:
as §1

The target of assay [7] is T3, Lysophosphatidic acid receptor 3. The assay can be described thus: Inhibition of LPA-induced calcium transients in RH7777 rat hepatoma cells expressing LPA3 receptor; No effect. It counts as functional, cell-based. The gist of the method: as §1
In assay [8] the target is T2, Lysophosphatidic acid receptor 2. The assay is described as follows: Inhibition of LPA-induced calcium transients in RH7777 rat hepatoma cells expressing LPA2 receptor. In kind it is functional, cell-based.
Another assay concerns PC-3. The assay is described as follows: Inhibitory concentration against LPA expressed in PC-3 cells; Weak antagonist. In kind it is functional, cell-based, Homo sapiens. In outline: as §1
The target of assay [9] is T1, Lysophosphatidic acid receptor 1. The assay is described as follows: (§4) Inhibition of LPA-induced calcium transients in RH7777 rat hepatoma cells expressing LPA1 receptor; No effect. In kind it is functional, cell-based.
The target is the same in assay [10]. Described as §4. It counts as functional, cell-based. In outline: as §1
The source holds these as a separate data set.

A short description of assay [11]: Percent maximal efficacy in PC-3 cells. It counts as functional, Homo sapiens. In outline:
(§5)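 PC-3 human prostate cancer cells, which express LPA1-3 endogenously, 50000 cells/well. Serum-starved 12 h in modified Krebs, loaded with Fura-2 AM, read in a FlexStation. Ca2+ transient = 340/380 ratio peak minus baseline. Agonism (Emax as % of maximal LPA 18:1 response) and inhibition of LPA-induced transients were measured.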

Assay [12] concerns the target T1, Lysophosphatidic acid receptor 1. The description is as §2. It counts as functional, cell-based. The source holds these as a separate data set.
In assay [13] the target is T3, Lysophosphatidic acid receptor 3. The assay is described as §3. In kind it is functional, cell-based. This is another data set of the same source.
The target in assay [14] is T1, Lysophosphatidic acid receptor 1. The assay can be described thus: Maximal efficacy in induction of [Ca2+] transients in RH7777 rat hepatoma cells expressing LPA1 receptor. In kind it is functional, cell-based. In outline:
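Agonist mode in RH7777 cells stably expressing the named LPA receptor, serum-starved 6-8 h, Fura-2 AM loaded. Increasing compound concentrations were added alone and the Ca2+ transient was read as the 340/380 ratio peak minus baseline. Emax = compound maximal response as a percentage of the LPA 18:1 maximal response.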

The species named for assay [15] is Homo sapiens. The assay can be described thus: Maximal shape change of human platelets induced by the compound. In kind it is functional. In outline:
(§6)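 Washed human platelets, aspirin-treated and isolated with apyrase, at 4 × 10^5/μL in HEPES buffer pH 7.4, stirred at 37 °C. Lipids given as BSA complexes (4:1). Shape change read as the fall in light transmission in an aggregometer. […] Mean ± SD across different donors.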

The nature of assay [16]: Inhibition of LPA-induced calcium transients in PC-3 cells. It counts as functional, cell-based, Homo sapiens. As to conditions: Homo sapiens, PC-3; read-out: IC50; call rule not given here. In outline:
as §5

The species entered for assay [17] is Homo sapiens. The assay can be described thus: Inhibitory concentration of compound (after 5 min of incubation) against LPA human platelets.
Assay [18] in a line: Binding affinity for Lysophosphatidic acid receptor in PC-3 cells. It counts as cell-based, Homo sapiens. The gist of the method:
as §1

Assay [19] is filed under the species Homo sapiens. The assay can be described thus: (§7) Concentration of compound (after 5 min of addition) that induce LPA expressed in human platelets. In kind it is functional.
Assay [20] can be described thus: Inhibition of LPA-induced calcium transients in PC-3 cells; No effect. In kind it is functional, cell-based, Homo sapiens. In outline: as §1
Assay [21] is described as follows: Inhibition of LPA expressed in PC-3 cells; No effect. In kind it is functional, cell-based, Homo sapiens. In outline:
as §1

The species named for assay [22] is Homo sapiens. The description is as §7. It counts as functional. The gist of the method: as §6
The source holds these as a separate data set.

The target of assay [23] is T2, Lysophosphatidic acid receptor 2. The assay can be described thus: Inhibition of LPA-induced calcium transients in RH7777 rat hepatoma cells expressing LPA2 receptor;No effect. In kind it is functional, cell-based. The gist of the method: as §1

T2 sequence (Q9HBW0 whole entry): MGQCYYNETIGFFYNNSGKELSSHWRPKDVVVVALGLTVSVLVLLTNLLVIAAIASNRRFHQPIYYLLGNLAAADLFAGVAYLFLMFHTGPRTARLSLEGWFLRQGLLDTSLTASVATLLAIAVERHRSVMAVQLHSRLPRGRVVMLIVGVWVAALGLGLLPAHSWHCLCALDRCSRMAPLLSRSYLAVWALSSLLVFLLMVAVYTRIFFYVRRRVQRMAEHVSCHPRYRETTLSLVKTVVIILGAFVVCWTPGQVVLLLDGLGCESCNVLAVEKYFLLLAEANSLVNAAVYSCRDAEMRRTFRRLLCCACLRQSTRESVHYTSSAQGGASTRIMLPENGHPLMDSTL
T1 sequence (Q92633 whole entry): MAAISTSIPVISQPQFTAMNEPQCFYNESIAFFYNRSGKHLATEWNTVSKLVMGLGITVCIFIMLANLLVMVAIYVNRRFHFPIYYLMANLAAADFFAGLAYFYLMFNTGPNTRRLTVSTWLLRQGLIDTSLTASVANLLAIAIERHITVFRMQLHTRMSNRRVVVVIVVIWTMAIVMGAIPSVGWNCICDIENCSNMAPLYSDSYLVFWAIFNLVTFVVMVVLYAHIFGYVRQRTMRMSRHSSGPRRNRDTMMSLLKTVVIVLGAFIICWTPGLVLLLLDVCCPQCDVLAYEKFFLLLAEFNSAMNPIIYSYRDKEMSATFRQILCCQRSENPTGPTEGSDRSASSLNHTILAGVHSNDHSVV

As for `CCCCCCCC(=O)OC[C@H](COP(=O)(O)OP(=O)(O)O)OC(=O)CCCCCCC`, the Ki in [1] came out at 4300 nM; in assay [4], 202 nM. Besides, the IC50 in assay [2] is 5500 nM; in assay [3] it was “Not Active”; in assay [5], 454 nM. For the same compound, the concentration for a half-maximal effect (EC50) result in assay [3], in assay [6] and in [7] was “Not Active” throughout.
On to `CCCCCCCCCCCCCCCC(=O)N[C@@H](Cc1ccc(OP(=O)(O)O)cc1)C(=O)O`, for which the figures for the EC50 in [8], in assay [10] and in assay [7] were approximately 11000 nM, “Not Active” and “Not Active”, respectively. The IC50 entry in the assay on PC-3 was “Partial antagonist”; in [3], “Not Active”; in assay [9], “Not Active”; in [5] it was 5570 nM. This compound also returned a Ki in [4] of 2320 nM. In addition, the Emax in [11] came out at 25%.
With `CCCCCCCCCCCCCCCC(=O)N[C@@H](COP(=O)(O)O)C(=O)O`, the results for the EC50 entry in [3], in assay [12] and in assay [13] were “Not Active”, 1850 nM and 1600 nM, respectively. Also, the IC50 entry in assay [3] and in [7] was “Not Active” throughout. Besides, the Emax was found to be 42% in assay [11] and 100% in assay [14].
As for `CC/C=C/CCCCCCCCOP(O)(O)=S`, the EC50 was 677 nM in assay [8], “Not Active” in assay [10], 1000 nM in the assay listed under Homo sapiens [19] and “Not Active” in assay [7]. Besides, the Emax in the assay listed under Homo sapiens [15] amounted to 73%; in assay [11] it was 27%. Besides, the concentration for half-maximal inhibition (IC50) in [16] is 2970 nM; in [3] it was “Not Active”; in assay [9] it was “Not Active”; in the assay listed under Homo sapiens [17] it was 700 nM; in assay [5], 27 nM. The Ki was 1460 nM in [18] and 14 nM in assay [4].
As to `CCCCCCCCCCCCCCCCCCP(=O)(O)O`, the EC50 entry in [3], in [20], in assay [10] and in assay [7] was “Not Active” in each case. Further, the IC50 result in assay [3], in [9], in assay [21] and in assay [7] was “Not Active” each time.
Turning to `CCCCCCCCCCCCCCOP(=O)(O)O` [PHOSPHORIC ACID MONOTETRADECYL ESTER], the EC50 is 430 nM in the assay listed under Homo sapiens [22], “Not Active” in [3], “Not Active” in assay [10] and “Not Active” in assay [7]. Further, the Emax in the assay filed under Homo sapiens [15] came out at 87%. Also, the inhibition constant Ki amounted to 1080 nM in assay [1] and 211 nM in assay [4]. Further, the IC50 in assay [2] was 2300 nM; in the assay listed under Homo sapiens [17], 420 nM; in assay [5], 422 nM; in assay [23], “Not Active”.

As usually defined, the Ki is the dissociation constant of the complex between target and ligand, obtained from inhibition or displacement. A higher Ki goes with weaker binding. Usually IC50 stands for the concentration needed to halve the response being measured. For orientation: EC50 means the concentration that produces a half-maximal response. As usually defined, the Emax is the maximal effect, on the per cent scale that the assay sets.
